# Assay outcomes as filed in PubChem.
# KCNQ1 act: potentiators or activators of human KCNQ1 potassium channel; P51787; CHO-K1 KCNQ1, thallium flux FluxOR fluorescence; hits give high values; B-score at 10 µM; actives 0.35% (n = 310,000); AID 2648;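 active means fluorescence ratio B-score, a plate-corrected score, at least three library SD, with initial intensity B-score within 5 SD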
#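 System: Stable KCNQ1 CHO-K1 line | Incubation: 90 min dye loading and 20 min compound exposure, both at room temperature | Measure: Ratio B score | Medium: Assay buffer for compound exposure, DMSO matched across wells | Compound dosing: Single-concentration screen | Probe or stimulus: K+/Tl+ depolarizing stimulus | Measured by: Kinetic FluxOR fluorescence, 10 s baseline plus 110 s post-stimulus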
# hERG protect: compounds protecting human hERG from proarrhythmic drug block; Q12809; CHO-hERG, FluxOR thallium flux, dofetilide IC70 present; activation (rescue from dofetilide block), less the hit threshold, % at 10 µM; actives 0.51% (n = 310,000);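 active means activation above the mean of controls blocked by dofetilide plus 5 SD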;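 further: thallium influx through hERG after potassium depolarization seen as dye fluorescence rise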
# KCNQ1 block: inhibitors of human KCNQ1 potassium channel. CHO-K1 KCNQ1, FluxOR thallium flux fluorescence; hits give high values. P51787. AID 2642. B-score at 10 µM. actives 1.3% (n = 310,000);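 active means compounds whose thallium flux B-score, printed positive for inhibition, exceeds three library SD while starting fluorescence stays within three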;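 further: channel opened by potassium depolarization with thallium stimulus after 20 min compound exposure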
# KCNK9 inh: human KCNK9 channel inhibition; Q9NPC2; HEK293 KCNK9, FluxOR thallium flux fluorescence; hits give low values; B-score at 10 µM; actives 1.2% (n = 310,000);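 active means ratio B-score over 3 SD below the library mean, with starting fluorescence within 5 SD of its mean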;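 further: negative B-score means less thallium flux so channel inhibition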
# KCNK3 block: human KCNK3 channel inhibition, primary screen | B-score at 10 µM | actives 0.84% (n = 340,000) | CHO-KCNK3 thallium flux, FluxOR fluorescence; hits give low values;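 active means B-score under library mean minus 4 SD, starting fluorescence ratio at most library mean plus 5 SD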;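 further: more negative B-score means stronger inhibition of thallium flux through KCNK3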
# KCNQ1 block val: human KCNQ1 channel inhibition, validation assay; shares compounds with KCNQ1 block; KCNQ1 cell line, FluxOR thallium flux fluorescence; inhibition, % at 10 µM; actives 93% (n = 1,600); AID 588353;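 active means primary screen active, with duplicate mean exceeding buffer control mean plus 3 SD of buffer wells, cut at about 28% in these data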;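 further: 0% = buffer control ratio and 100% = XE991 inhibitor control ratio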
# CHO KCNQ1 ctr: activity in parental CHO cells lacking KCNQ1; AID 588366; parental CHO-K1, FluxOR thallium flux fluorescence ratio; hits give low values; zero means no signal rise above baseline; actives 21% (n = 1,600); shares compounds with KCNQ1 block; fluorescence ratio (Tl flux) at 10 µM;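 active means mean of duplicate thallium-flux fluorescence ratios in parental host cells more than 5 SD below the buffer control mean, cut at about 0.38 in these data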;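 further: ratio is peak minus minimum fluorescence divided by baseline fluorescence; actives read low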
# KCNQ1 APC inh: blocks human KCNQ1 current in automated patch clamp. shares compounds with KCNQ1 block. KCNQ1-CHO cells. calls only at 10 µM. actives 20% (n = 490). AID 624120;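 active means KCNQ1 current drop exceeding 3 SD of negative control wells, seen in both duplicate runs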;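 further: steady state current during a 2 s step from -80 to +40 mV; negative values mean current inhibition and positive values mean potentiation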
# KCNQ2 spec: rat KCNQ2 inhibition in KCNQ1 inhibitor specificity screen. shares compounds with KCNQ1 block. KCNQ2 cells, FluxOR thallium flux fluorescence. inhibition, % at 10 µM. actives 71% (n = 1,600);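 active means mean percent inhibition of the KCNQ2 thallium signal more than 5 SD above the buffer-only control wells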;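 further: KCNQ2 expressed in CHO cells; 0% = buffer control wells and 100% = XE-991 inhibitor control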
# KCNQ1 KCNE1 spec: human KCNQ1/KCNE1 inhibition in KCNQ1 specificity screen | shares compounds with KCNQ1 block | KCNQ1/KCNE1 cells, FluxOR thallium flux fluorescence | inhibition, % at 10 µM | actives 77% (n = 1,600);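 active means mean percent inhibition of duplicate wells above the buffer-only control mean plus 3 SD of those controls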;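 further: 0% = buffer only wells and 100% = XE-991 inhibitor control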
# Target sequence (P51787 whole entry, looked up): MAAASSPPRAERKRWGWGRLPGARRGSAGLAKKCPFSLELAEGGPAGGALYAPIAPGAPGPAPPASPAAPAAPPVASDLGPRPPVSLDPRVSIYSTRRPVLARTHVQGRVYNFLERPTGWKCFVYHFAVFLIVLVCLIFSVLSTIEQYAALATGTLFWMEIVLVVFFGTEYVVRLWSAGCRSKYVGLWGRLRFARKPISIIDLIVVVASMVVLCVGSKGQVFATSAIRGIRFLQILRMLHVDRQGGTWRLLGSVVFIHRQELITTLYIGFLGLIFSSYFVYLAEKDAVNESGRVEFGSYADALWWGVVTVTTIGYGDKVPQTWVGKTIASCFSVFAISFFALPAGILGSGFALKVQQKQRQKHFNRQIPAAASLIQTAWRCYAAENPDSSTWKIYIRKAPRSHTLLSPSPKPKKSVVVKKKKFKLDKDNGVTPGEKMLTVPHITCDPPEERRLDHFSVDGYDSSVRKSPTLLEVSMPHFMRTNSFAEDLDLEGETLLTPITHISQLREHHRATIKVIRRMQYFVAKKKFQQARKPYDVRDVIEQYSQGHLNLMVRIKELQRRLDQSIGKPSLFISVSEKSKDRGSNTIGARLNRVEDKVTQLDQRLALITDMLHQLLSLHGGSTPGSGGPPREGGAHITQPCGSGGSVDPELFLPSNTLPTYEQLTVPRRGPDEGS
# KCNK9 inh conf: confirmation of human KCNK9 potassium channel inhibitors; HEK293 KCNK9 cells, FluxOR thallium flux fluorescence; inhibition, % at 10 µM; actives 43% (n = 4,900); shares compounds with KCNK9 inh;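 active means thallium signal inhibited by more than 5 SD of the compound-free buffer control wells, on both duplicate plates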;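 further: 0% = assay buffer control wells without compound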
# Kir21 sel: selectivity of KCNK9 modulators against mouse Kir2.1. shares compounds with KCNK9 inh. Kir2.1 cells, FluxOR thallium flux fluorescence. inhibition, % at 10 µM. actives 4% (n = 4,900);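 active means thallium signal drop more than 5 SD beyond the mean of the no-compound control wells, seen in both duplicate plates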;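 further: signal is fluorescence rise after thallium addition divided by baseline fluorescence; plate controls were assay buffer only for no effect and full block by chlorpromazine control for full effect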
# HEK293 Tl ctr: non-induced cell nonspecific activity of KCNK9 modulators; inhibition, % at 10 µM; AID 492997; shares compounds with KCNK9 inh; actives 40% (n = 4,900); non-induced KCNK9-HEK293, FluxOR thallium flux;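 active means thallium signal drop beyond 5 SD of the untreated control mean, on both duplicate plates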;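 further: plate controls were buffer only IC0 wells for no effect and SID17386958 at its maximal inhibitory level for full effect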
# KCNK3 inh conf: human KCNK3 channel inhibition, confirmation assay | ratio percent of control, % at 10 µM | actives 99% (n = 2,400) | shares compounds with KCNK3 block | CHO-KCNK3 thallium flux, FluxOR fluorescence; 0% buffer, 100% carvedilol maximal block;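 active means ratio percent of control, averaged over triplicates, above buffer control mean plus 5 SD, cut at about 64% in these data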;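 further: ratio is the fluorescence rise from min to max over baseline after thallium stimulus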
# KCNK3 uninduced: counter-screen for KCNK3 inhibitors: effect in non-induced cells; shares compounds with KCNK3 block; non-induced KCNK3 parental cells, FluxOR thallium flux; hits give low values; thallium flux ratio (lower = more inhibition) at 10 µM; actives 40% (n = 2,400);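 active means thallium flux ratio, averaged over three wells, more than 5 SD below the buffer control mean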;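 further: host cells are CHO cells without KCNK3 induction; ratio is peak minus trough fluorescence over baseline then normalized to buffer controls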
# * marks the source's active call; other numbers are inactive results; i = inactive; x = no result given. Only some compounds are listed: those with a hit (about 3.1% of all), similar ones and a draw of the others.
SMILES,KCNQ1 act,hERG protect,KCNQ1 block,KCNK9 inh,KCNK3 block,KCNK9 inh conf,Kir21 sel,HEK293 Tl ctr,others
C=C1C(C)C2C(Cc3ccccc3)NC(=O)C23OC(=O)/C=C/C(O)CCCC(C)C/C=C/C3C1O (centres undefined),x,x,x,x,i,x,x,x,
CCCCn1c(O)c(/C(CC)=N/N2CCCCC2c2cccnc2)c(=O)[nH]c1=S (centres undefined),i,-11,i,-18*,i,78%*,i,56%*,
C[C@H]1[C@@H](OS(=O)(=O)O)C[C@@H]2C[C@H]([C@@H](O)c3cc(=O)[nH]c(=O)[nH]3)NC3=NC[C@H]1N32,x,x,x,x,i,x,x,x,
O=C1/C(=C\c2cc3c(cc2Cl)OCO3)N2CCC1CC2,i,4,i,i,i,i,i,i,
COc1cc(CN2CC=C(c3ccc(F)cc3)CC2)cc(OC)c1,i,-6,i,i,i,x,x,x,
Cc1c(C(=O)c2cccc3ccccc23)c2cccc3c2n1[C@H](CN1CCOCC1)CO3,i,-3,i,i,-11*,x,x,x,KCNK3 inh conf=80*;KCNK3 uninduced=0.16*
O=C(c1ccccc1F)c1cn(Cc2ccccc2)c2ccccc12,i,-9,6*,-7.5*,-9.4*,x,x,x,KCNQ1 block val=85*;CHO KCNQ1 ctr=0.43;KCNQ2 spec=85%*;KCNQ1 KCNE1 spec=130%*;KCNK3 inh conf=113*;KCNK3 uninduced=0.16*
Cc1ccc(-n2nc(C)c3c2NC(=O)CSC3c2ccc3c(c2)OCO3)cc1 (centres undefined),i,-11,i,-13*,i,36%*,i,31%*,
CCOC(=O)C1(c2ccccc2)CCN(CCC(=O)Nc2ccc(C(=O)OC)cc2)CC1,x,x,x,x,i,x,x,x,
CC1=CC(C)CC(C)OC(=O)CC(c2ccc(O)cc2)NC(=O)C(Cc2c(Br)[nH]c3ccccc23)N(C)C(=O)C(C)NC(=O)C(C)C1 (centres undefined),x,x,x,x,i,x,x,x,
CCN(CC)c1ccc(/C=C/[N+](=O)[O-])cc1,i,-45,6*,i,-14*,x,x,x,KCNK3 inh conf=133*;KCNK3 uninduced=0.09*
CC(=O)Nc1ccccc1C(=O)OCC(=O)c1ccc2ccccc2c1,i,-12,i,i,i,i,i,i,
O=P(Nc1ccccc1)(Oc1ccccc1)Oc1ccccc1,i,-11,i,i,i,x,x,x,
Oc1ccc(/C=N/NP(=S)(c2ccccc2)c2ccccc2)c(O)c1O,i,-12,i,i,i,x,x,x,
CCOC(=O)C1(CCc2ccccc2)CCN(Cc2csc(C(C)=O)c2)CC1,i,-13,i,i,i,i,i,i,
N#Cc1ccc(NC(=O)CCNC(=O)c2ccco2)cc1Cl,i,-10,i,i,-10*,x,x,x,KCNK3 inh conf=95*;KCNK3 uninduced=0.15*
Cc1sc2ncnc(N3CCC(C(=O)Nc4ccc(C#N)c(Cl)c4)CC3)c2c1C,i,-14,7*,i,-10*,x,x,x,KCNQ1 block val=132*;CHO KCNQ1 ctr=0.42;KCNQ1 APC inh=i;KCNQ2 spec=112%*;KCNQ1 KCNE1 spec=156%*;KCNK3 inh conf=131*;KCNK3 uninduced=0.15*
COc1ccccc1OCCCn1cc(C(=O)C2CC2)c2ccccc21,i,-14,i,i,-8.8*,x,x,x,KCNK3 inh conf=111*;KCNK3 uninduced=i
N#Cc1ccccc1Cn1cc(C(=O)c2cccs2)c2ccccc21,i,-5,i,-8.1*,i,i,i,34%*,
CC(C)n1c(=O)c(C=Nc2ccc(F)cc2)c(O)n(Cc2ccco2)c1=O,i,-6,i,i,i,i,i,i,
COc1ccc(CN(CCc2c[nH]c3ccccc23)Cc2ccc(OC)cc2)cc1,x,x,x,x,i,x,x,x,
O=C(c1ccc(Cl)cc1)C1CCCN(Cc2ccc3nonc3c2)C1 (centres undefined),i,-13,i,-8.1*,-9.2*,58%*,i,i,KCNK3 inh conf=95*;KCNK3 uninduced=i
O=P(Nc1cccc(F)c1)(Oc1ccccc1F)Oc1ccccc1F,i,-34,i,-11*,-12*,48%*,i,31%*,KCNK3 inh conf=87*;KCNK3 uninduced=0.13*
Cc1ccccc1NC(=O)c1cc(-c2ccccc2)n(CCCN2CCOCC2)c1C,i,-8,i,i,i,x,x,x,
CC1=C(C)CC2(C(=O)NC(=O)NC2=O)C(C)C1 (centres undefined),x,x,x,x,i,x,x,x,
SMILES,KCNQ1 act,hERG protect,KCNQ1 block,KCNK9 inh,KCNK3 block,KCNK9 inh conf,Kir21 sel,HEK293 Tl ctr,others
O=C(CN1CC=C(c2ccccc2)CC1)Nc1cc(Cl)ccc1Cl,i,-13,i,i,i,i,i,i,
Cc1ccc(OCCn2cccc2/C=C2/C(=O)NC(=O)N(Cc3ccco3)C2=O)cc1,i,-4,i,i,i,i,i,i,
COc1cccc2cc(-c3cc(=O)oc4ccc(OC(=O)N(C)C)cc34)oc12,i,-7,i,i,i,x,x,x,
NNCc1ccccc1,x,x,x,x,i,x,x,x,
COC1/C=C/C=C(\C)Cc2cc(O)c(Cl)c(c2)N(C)C(=O)CC(OC(=O)C(C)C)C2(C)OC2C(C)C2CC1(O)NC(=O)O2 (centres undefined),x,x,x,x,i,x,x,x,
C[C@]12CCC3C(CC[C@H]4C[C@@H](O)CC[C@]34C)C1CCC2=O (some centres undefined),x,x,x,x,i,x,x,x,
